From ChEMBL document CHEMBL1144994, “Metal coordination-based inhibitors of adenylyl cyclase: novel potent P-site antagonists” (J Med Chem, 2003) come the findings set out here.

Adenylate cyclase type 5, sequence (O95622 whole entry): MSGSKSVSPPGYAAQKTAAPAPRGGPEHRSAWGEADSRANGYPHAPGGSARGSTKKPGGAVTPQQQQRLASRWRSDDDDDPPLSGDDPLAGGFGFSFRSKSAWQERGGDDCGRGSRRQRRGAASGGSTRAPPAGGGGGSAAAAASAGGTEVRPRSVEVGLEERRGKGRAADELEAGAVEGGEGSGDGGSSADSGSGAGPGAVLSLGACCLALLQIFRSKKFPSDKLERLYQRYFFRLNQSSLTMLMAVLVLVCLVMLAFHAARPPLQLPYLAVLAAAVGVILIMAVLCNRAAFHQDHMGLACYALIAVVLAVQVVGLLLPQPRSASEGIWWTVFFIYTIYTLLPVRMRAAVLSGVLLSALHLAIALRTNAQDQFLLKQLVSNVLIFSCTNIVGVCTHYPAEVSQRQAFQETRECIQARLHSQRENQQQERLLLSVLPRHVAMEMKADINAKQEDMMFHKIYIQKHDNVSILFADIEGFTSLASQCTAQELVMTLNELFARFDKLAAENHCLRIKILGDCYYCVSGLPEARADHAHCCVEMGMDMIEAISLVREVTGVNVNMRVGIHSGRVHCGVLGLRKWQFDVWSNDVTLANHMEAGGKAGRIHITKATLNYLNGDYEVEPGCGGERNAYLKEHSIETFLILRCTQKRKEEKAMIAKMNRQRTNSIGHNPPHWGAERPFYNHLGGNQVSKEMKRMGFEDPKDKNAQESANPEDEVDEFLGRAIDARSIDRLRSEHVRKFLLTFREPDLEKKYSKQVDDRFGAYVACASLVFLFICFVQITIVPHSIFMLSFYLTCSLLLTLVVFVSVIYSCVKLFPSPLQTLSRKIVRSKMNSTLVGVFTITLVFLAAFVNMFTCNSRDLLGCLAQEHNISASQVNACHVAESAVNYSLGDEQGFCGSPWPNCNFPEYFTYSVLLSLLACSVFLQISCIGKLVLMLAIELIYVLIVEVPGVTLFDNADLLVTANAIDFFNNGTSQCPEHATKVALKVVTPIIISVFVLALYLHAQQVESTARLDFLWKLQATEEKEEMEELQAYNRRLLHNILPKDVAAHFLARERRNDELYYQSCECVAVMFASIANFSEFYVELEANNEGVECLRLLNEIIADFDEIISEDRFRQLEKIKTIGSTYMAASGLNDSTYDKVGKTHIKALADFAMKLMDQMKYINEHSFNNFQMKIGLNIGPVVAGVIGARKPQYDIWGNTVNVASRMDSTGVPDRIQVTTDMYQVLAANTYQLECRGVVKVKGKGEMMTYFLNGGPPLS

This assay concerns the target Adenylate cyclase type 5 (Homo sapiens, UniProt O95622). Description: Inhibitory activity against recombinant human adenylate cyclase 5 expressed in HEK293 cells. Type of assay: cell-based. Summed up: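 Membranes from HEK293 cells expressing human type V AC (1.4 µg/mL protein), stimulated with 25 nM activated recombinant GsR. Buffer: 60 mM HEPES pH 8.0, 0.6 mM EDTA, 0.01% BSA, 1 mM ATP, 2 mM IBMX, 2 mM MgCl₂. Reaction 30 min at 30 °C. cAMP product quantified by flash plate. Inhibition calculated against compound-free controls.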
Consider `Nc1ncnc2c1ncn2[C@@H]1C=C[C@H](C(=O)NO)C1`, for which the IC50 is over 200 µM.
The value for `Nc1ncnc2c1ncn2[C@@H]1CC[C@@H](C(=O)NO)C1` (single isomer, unassigned) was 78 µM; that for `Nc1ncnc2c1ncn2[C@H]1C=C[C@@H](CC(=O)NO)C1` was 16.3 µM.
With `Nc1ncnc2c1ncn2[C@@H]1CC[C@H](CC(=O)NO)C1` the figure was 55 µM.
With `Nc1ncnc2c1ncn2[C@@H]1C=C[C@@H](CC(=O)NO)C1` the figure was 4.3 µM; with `Nc1ncnc2c1ncn2[C@H]1C=C[C@@H](C(=O)NO)C1`, 188 µM; with `Nc1ncnc2c1ncn2[C@@H]1C=C[C@@H](C(=O)NO)C1`, 100 µM.
In the case of `Nc1ncnc2c1ncn2[C@H]1CC[C@H](CC(=O)NO)C1`, the IC50 was determined as 9.4 µM.
Take `Nc1ncnc2c1ncn2[C@H]1C=C[C@H](CC(=O)NO)C1`: the IC50 came out at 0.4 µM.
The value for `Nc1ncnc2c1ncn2[C@H]1C=C[C@H](OCC(=O)NO)C1` was 13.6 µM; that for `Nc1ncnc2c1ncn2[C@H]1CC[C@@H](CC(=O)O)C1` was over 200 µM.
The value for `Nc1ncnc2c1ncn2[C@@H]1CC[C@H](C(=O)NO)C1` was over 70 µM; that for `Nc1ncnc2c1ncn2[C@@H]1CC[C@H](CC(=O)O)C1` was over 200 µM; that for `Nc1ncnc2c1ncn2[C@H]1CC[C@@H](C(=O)NO)C1` was 4.6 µM.
With `Nc1ncnc2c1ncn2[C@@H]1C=C[C@H](CC(=O)O)C1` the figure was 73.2 µM; with `Nc1ncnc2c1ncn2[C@H]1CC[C@H](OCC(=O)NO)C1`, 10.8 µM.
On to `Nc1ncnc2c1ncn2[C@H]1C=C[C@@H](CC(=O)O)C1`, for which the 50% inhibitory concentration (IC50) was over 200 µM.
The value for `Nc1ncnc2c1ncn2[C@@H]1C=C[C@@H](CC(=O)O)C1` was over 200 µM.
With `Nc1ncnc2c1ncn2[C@H]1C=C[C@H](CC(=O)O)C1` the figure was 8.2 µM; with `Nc1ncnc2c1ncn2[C@@H]1C=C[C@H](CC(=O)NO)C1`, 2.6 µM; with `Nc1ncnc2c1ncn2[C@@H]1CC[C@@H](CC(=O)NO)C1`, 0.6 µM.
With `Nc1ncnc2c1ncn2[C@@H]1CC[C@@H](CC(=O)O)C1` the figure was 28.8 µM; with `Nc1ncnc2c1ncn2[C@H]1CC[C@@H](CC(=O)NO)C1`, 25.1 µM; with `Nc1ncnc2c1ncn2[C@H]1CC[C@H](CC(=O)O)C1`, over 100 µM.
`Nc1ncnc2c1ncn2[C@H]1CC[C@H](C(=O)NO)C1` (single isomer, unassigned): the half-maximal inhibitory concentration (IC50) came out at 0.2 µM.
With `Nc1ncnc2c1ncn2[C@H]1C=C[C@H](C(=O)NO)C1` the figure was 4.9 µM.

As a reminder, the IC50 is the concentration at which inhibition is half-maximal.
